Reference: ChEMBL document CHEMBL1139924, “The structure-activity relationship of the series of non-peptide small antagonists for p56lck SH2 domain” (Bioorg Med Chem, 2007)
The source made the active and inactive calls. The rule behind the calls is not given here.

Legend:
[1] = Inhibition of p56lck SH2 domain by ELISA; design: species or system Homo sapiens
Outline: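 Competitive ELISA. Compound plus GST-p56lck SH2 fusion (100 ng/ml) incubated 1 h at room temperature, in duplicate wells. Bound protein detected with rabbit anti-GST, then HRP anti-rabbit and TMB, acid-stopped, A450. Ac-pYEEIE control peptide; IC50 reported.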

[2] = system: Jurkat; test: Inhibition of Jurkat cell activation assessed as blocking of T-cell antigen receptor-induced IL-2 expression at 10 uM by luciferase assay; format: functional; settings: Homo sapiens
Outline: (§1)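 Jurkat T cells (2 × 10⁶) transfected with 2 µg IL-2-luciferase reporter by lipofection. Compounds added 2 h before activation and kept present throughout 16 h stimulation with plate-coated anti-CD3 mAb (5 µg/ml, UCHT1) or […] plus ionomycin (0.5 µg/ml). Cells then washed, lysed and read for luciferase by luminometry. Three independent experiments in duplicate. Cyclosporin A positive control.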

[3] = Partition coefficient, log P of the compound; format: physicochemical; settings: octanol/water
Outline: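 Shake-flask partition. Compound at 1 mM final in 1-octanol/water with an equal volume of 1-octanol/water added, vortexed 30 min. P is the octanol concentration divided by the aqueous concentration. Three independent experiments in duplicate.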

[4] = system: Jurkat; test: Inhibition of Jurkat cell activation assessed as blocking of T-cell antigen receptor-induced IL-2 expression at 30 uM by luciferase assay; format: functional; settings: Homo sapiens; outline: as §1

Row | Structure (SMILES) | IC50 [1] [µM] | inhibition at 10 µM [2] [%] | logP [3] | inhibition at 30 µM [4] [%] | Activity [4]
1 | O=C(O)/C=C/c1ccc(O)c(O)c1 [CAFFEIC ACID] | > 500 | 2 | – | – | –
2 | O=C(/C=C/c1ccc(O)c(O)c1)O[C@H](Cc1ccc(O)c(O)c1)C(=O)O [ROSMARINIC ACID] | 24 | 40.4 | 0.834 | 50 | –
3 | COC(=O)CCCCCNC(=O)[C@@H](Cc1ccc(O)c(O)c1)OC(=O)/C=C/c1ccc(O)c(O)c1 | > 500 | 29.4 | 1.68 | – | –
4 | COC(=O)[C@@H](Cc1ccc(O)c(O)c1)NC(=O)/C=C/c1ccc(O)c(OC)c1 | > 500 | 2.2 | 1.31 | – | –
5 | COC(=O)[C@@H](Cc1ccc(O)c(O)c1)NC(=O)/C=C/c1ccc(O)c(O)c1 | 71 | 61.6 | 1.39 | – | –
6 | COC(=O)[C@@H](Cc1ccc(O)c(O)c1)NC(=O)c1ccc(O)c(O)c1 | 19 | 0.4 | 0.125 | – | –
7 | COC(=O)[C@@H](Cc1ccc(O)c(O)c1)NC(=O)/C=C/c1ccc(OC)c(OC)c1 | > 500 | 3.5 | 1.52 | – | –
8 | O=C(CCc1ccc(O)c(O)c1)O[C@H](Cc1ccc(O)c(O)c1)C(=O)O | 15 | 7.6 | 0.503 | – | –
9 | O=C(/C=C/c1ccc(O)c(O)c1)N[C@@H](Cc1ccc(O)c(O)c1)C(=O)O | 21 | 11 | 0.731 | – | –
10 | O=C(CCc1ccc(O)c(O)c1)N[C@H](Cc1ccc(O)c(O)c1)C(=O)O | 13 | 0 | 0.493 | – | –
11 | O=C(/C=C/c1ccc(O)c(O)c1)N[C@H](Cc1ccc(O)c(O)c1)C(=O)O | 20 | 10.3 | 0.758 | – | –
12 | CCCOC(=O)[C@@H](Cc1ccc(O)c(O)c1)OC(=O)/C=C/c1ccc(O)c(O)c1 | 145 | 87.5 | 1.52 | – | –
13 | COC(=O)[C@@H](Cc1ccc(O)c(O)c1)NC(=O)/C=C/c1ccc(OC)c(O)c1 | > 500 | 5.4 | 1.37 | – | –
14 | COC(=O)[C@@H](Cc1ccc(O)c(O)c1)OC(=O)/C=C/c1ccc(O)c(O)c1 [METHYL ROSMARINATE] | 80 | 54.7 | 1.48 | – | Active
15 | NC(Cc1ccc(O)c(O)c1)C(=O)O (racemic) | > 500 | 0.6 | – | – | –
16 | COC(=O)[C@@H](Cc1ccc(O)c(O)c1)NC(=O)Cc1ccc(O)c(O)c1 | 21 | 23 | 0.138 | – | –
17 | COC(=O)[C@@H](Cc1ccc(OC)c(OC)c1)NC(=O)/C=C/c1ccc(O)c(O)c1 | > 500 | 9.4 | 1.53 | – | –
18 | CC(C)OC(=O)[C@@H](Cc1ccc(O)c(O)c1)OC(=O)/C=C/c1ccc(O)c(O)c1 | 110 | 86.1 | 1.83 | – | –
19 | CCOC(=O)[C@@H](Cc1ccc(O)c(O)c1)OC(=O)/C=C/c1ccc(O)c(O)c1 [ETHYL ROSMARINATE] | 91 | 22.7 | 1.5 | – | –
20 | CC(C)(C)OC(=O)[C@@H](Cc1ccc(O)c(O)c1)OC(=O)/C=C/c1ccc(O)c(O)c1 | 127 | 80.7 | 2 | – | –
21 | COC(=O)[C@@H](Cc1ccc(O)c(O)c1)NC(=O)CCc1ccc(O)c(O)c1 | 32 | 7.5 | 0.344 | – | –
